Results as given in PMC9197538 (CPT: Pharmacometrics & Systems Pharmacology, 2022).

Experiments:
[1] = format: in vivo, human
Outline: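 Joint semi-mechanistic fit of plasma data for the parent and two active metabolites, from healthy-volunteer single doses (20–160 mg) and patient q.d. dosing. Parent: two compartments, three absorption transit compartments. Metabolites: two and one compartments. An enzyme compartment's production follows Emax/EC50 on the molar sum, assuming equal molar potency. IIV is exponential, log-normal. BLOQ handled by modified M6.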

[2] = Model-based simulations of exposure; parameters: species or system human; settings: age 18–86 years, race, sex, body weight 37.3–132 kg, mild‐to‐moderate renal impairment, mild‐to‐moderate hepatic impairment
[3] = tested on: EGFRex20ins‐positive mNSCLC; settings: 160 mg q.d., cited from earlier work
[4] = after single‐dose administration; cited from earlier work
[5] = single oral dose radiolabeled mobocertinib 160 mg; cited from earlier work
[6] = cited from earlier work
[7] = low‐fat or high‐fat meal compared with fasting; cited from earlier work
CYP3A = settings: cited from earlier work
[8] = no reference given; cited from earlier work
[9] = final population PK model, untransformed parameter
[10] = platinum‐pretreated patients with EGFRex20ins‐positive mNSCLC

Compound: C=CC(=O)Nc1cc(Nc2ncc(C(=O)OC(C)C)c(-c3cn(C)c4ccccc34)n2)c(OC)cc1N(C)CCN(C)C [mobocertinib]
- IIV CL/F [1, 9]: 49.6%
- IIV Ka (interindividual variability) [1, 9]: 45.7%
- IIV Vc/F [1, 9]: 48.7%
- Ka, absorption rate constant [1, 9]: 2.12 h⁻¹
- Residual variability, additive error on log scale [1, 9]: 41.4%
- Kenz, rate constant for enzyme synthesis/degradation ([1]; final population PK model, enzyme (auto-induction) compartment): 0.00392 h⁻¹
- Emax, maximal induction effect ([1]; final population PK model, enzyme compartment, molar sum of the three moieties): 0.781
- Vd/F ([1]; human, plasma, oral, Vss/F, apparent volume of distribution at steady state, geometric mean (%CV 38%), derived from the final population PK model): 3510 L
- effect of covariates on mobocertinib PK [2]: No clinically meaningful differences
- median duration of response per IRC [3]: 17.5 months
- median overall survival [3]: 24.0 months
- confirmed objective response rate (ORR) per independent review committee (IRC) [3, 10]: 28%
- confirmed objective response rate (ORR) per investigators [3, 10]: 35%
- mean half‐life [4]: 20 h
- dose recovered in feces [5]: ~ 76%
- dose recovered in urine [5]: 4%
- percentage of administered dose recovered in feces as this moiety [5]: ~ 6%
- percentage of administered dose recovered in urine as this moiety [5]: ~ 1%
- decrease of molar sum AUC0–∞ ([6]; co‐administration with strong CYP3A inducer rifampin): 95%
- increase of molar sum AUC0–∞ of mobocertinib, AP32960, and AP32914 ([6]; co‐administration with strong CYP3A inhibitor itraconazole): 527%
- food effect on molar sum AUC [7]: no clinically meaningful differences
- CYP3A substrate and inducer status (in vitro) (CYP3A): both substrates and inducers of CYP3A
- CYP3A inhibition and induction (in vitro) (CYP3A; ref data on file, Takeda Development Center Americas): inhibitors and inducers of CYP3A
- Biopharmaceutics Classification System class [8]: Class 1
- permeability [8]: high permeability
- solubility [8]: highly soluble
